# According to PubChem BioAssay AID463111 (Johns Hopkins Ion Channel Center, 2010):
# The campaign covered roughly 310,000 compounds. About 2,800 (0.9%) were called active. The sample holds actives, similar compounds and a random draw of the others, so the mix is not that of the screen.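 How the source made its calls: active means B-score of the integrated calcium signal more than 4 SD below the library mean, with starting fluorescence not abnormally high; inactive means the rest.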
# Assay: enhancers of RGS4 function in calcium signaling – cell-based, HEK293 M3R inducible RGS4, calcium flux, primary screen (AID 463111);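 on B-score: negative B-score means reduced calcium response which marks RGS4 activation or potentiation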
# Conditions: HEK293 M3R/inducible RGS4, carbachol calcium flux Fluo4, at 10 µM; stronger effect = lower value
# In short: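 Material: M3R-expressing HEK293 line, RGS4 induced by doxycycline | Schedule: Overnight RGS4 induction, 30 min dye load 37 °C, 20 min compound RT | Measured by: Fluo4 fluorescence kinetic imaging of calcium | Read-out: Integrated calcium ratio converted to B score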
row,Structure (SMILES),B-score
1,Cc1ccc(C(=O)CSc2ccccc2C(=O)O)cc1,inactive
2,O=C(CCC1CCN(C(=O)c2cccc(Cl)c2F)CC1)Nc1ccccc1,inactive
3,Cn1c2ccccc2c2c(C(=O)N3CCN(c4ccc(F)cc4)CC3)cn(C3CCCC3)c(=O)c21,-7.18 (active)
4,O=C(NCCCCc1ccccc1)C1CC(c2ccc([N+](=O)[O-])cc2)=NO1 (stereo not drawn),inactive
5,CCOc1ccc(CNC(=O)C2CCC(=O)N2C2CCCC2)cc1OC (stereo not drawn),inactive
6,COc1ccc(/C=C(/NC(=O)c2ccc(C)cc2)c2nc3ccccc3[nH]2)cc1OC,inactive
7,Cc1ccc(C)c(N2CCN(C(=O)CCCCn3c(=O)[nH]c4ccccc4c3=O)CC2)c1,inactive
8,O=[N+]([O-])c1ccccc1OCCCCN1CCCCC1,inactive
9,Cc1cccc(C(=O)Nc2ccc(C(=O)N/N=C/c3cccc(C)n3)cc2)c1,inactive
10,O=C(COc1ccc(Cl)cc1[N+](=O)[O-])N1CCCCC1,inactive
11,NC(=O)Nc1ccccc1C(=O)NCCc1ccccc1,inactive
12,COc1ccc(C(=O)NC2CCCc3c2cnn3-c2cccc(C)c2C)c(OC)n1 (stereo not drawn),-10.2 (active)
13,CCC1CCCCN1CCCNC(=O)c1cc2c(Cl)nc3ccccc3c2s1 (stereo not drawn),-8.65 (active)
14,Cc1oc(C(N)=O)cc1COc1ccc(C(N)=O)cc1,inactive
15,CCc1ccc(C(=O)OCC(=O)NCC(F)(F)F)cc1,inactive
16,CCOC(=O)c1c(NC(=S)NC)sc2c1CCCC2,inactive
17,Cc1cccc(-c2nc3ccc(C(=O)NCCN4CCN(C)CC4)cc3nc2-c2cccc(C)c2)c1,-8.03 (active)
18,COc1ccc(-c2cc(C(=O)N(C)Cc3ccccc3)c3ccccc3n2)cc1,-8.16 (active)
19,CC(NC(=O)c1ccccc1SCC(=O)N1CCCC1)c1ccccc1 (stereo not drawn),inactive
20,COc1ccc(/C=C2/SC(=O)N(CCCCCC(=O)Nc3ccccc3C(=O)O)C2=S)cc1,inactive
21,CC1=C(C)CC2C(=O)N(c3cccc4ccccc34)C(=O)C2C1 (stereo not drawn),inactive

row,Structure (SMILES),B-score
1,CC(NS(=O)(=O)c1ccc(OCC(=O)N2CCCC2)cc1)c1ccccc1 (stereo not drawn),inactive
2,CCc1cccc(CC)c1NC(=O)COc1ccccc1C(=O)c1cc(C#N)c(=O)n(C2CCCCC2)c1,inactive
3,CC(CC(=O)Nc1ccc(F)cc1F)S(=O)(=O)c1ccc2c(c1)NC(=O)CO2 (stereo not drawn),inactive
4,COc1cc(/C=C(\C#N)c2nc3c(s2)CC(C)CC3)ccc1O (stereo not drawn),inactive
5,Cc1cc(NC(=O)CCN2CCN(Cc3ccccc3)CC2)ccc1Br,inactive
6,CC(C)CN(C(=O)Cn1c(=O)cnc2ccccc21)C1CCS(=O)(=O)C1 (stereo not drawn),inactive
7,C=CCn1c(SCc2ccc(Cl)c(Cl)c2)nnc1C(CO)NC(=O)c1ccc(OC)cc1 (stereo not drawn),inactive
8,CCN(CC)C(=O)COc1coc(CN2CCN(Cc3ccccc3)CC2)cc1=O,inactive
9,O=C(N/N=C/c1ccc(O)c(O)c1)C1c2ccccc2Oc2ccccc21,inactive
10,CN(C)S(=O)(=O)N1CCC(Oc2cccc(C(=O)NCCCC3CCCC3)c2)CC1,-7.71 (active)
11,Cc1cc(S(=O)(=O)Nc2ccc(C(=O)NCC(c3ccco3)N3CCCC3)cc2)ccc1F (stereo not drawn),inactive
12,CC(C)(C)n1ncc2c(=O)n(Cc3ccc(Cl)cc3)cnc21,inactive
13,O=C(Oc1ccc([N+](=O)[O-])cc1)c1ccc(Cl)c(S(=O)(=O)N2CCCCC2)c1,inactive
14,CSc1nnnn1-c1c(C)cc(C)cc1C,inactive
15,CCCCN1C(=O)/C(=C2/C=CC=CN2C)SC1=S,-8.69 (active)
16,CCCCCCCC(=O)NC(Nc1ccccc1OC)C(Cl)(Cl)Cl (stereo not drawn),-8.57 (active)
17,Cc1ccc(C(=O)NCCN2CCOCC2)cc1C,inactive
18,Cc1ccc(OS(=O)(=O)c2ccc(-c3csc(C)n3)s2)c(C)c1,-9.64 (active)
19,CN(C)CCOc1ccc(Cl)cc1C(C)(C)C,-7.65 (active)
20,CCCCn1c(N)c(N(CC(C)C)C(=O)C2CSC3(C)CCC(=O)N23)c(=O)[nH]c1=O (stereo not drawn),inactive
21,CCOC(=O)c1c(NC(=O)C(C)Sc2c[nH]c3ccccc23)sc2c1CCC2 (stereo not drawn),-7.36 (active)

row,Structure (SMILES),B-score
1,CCOC(=O)c1c(NC(=S)Nc2ccccc2)sc2c1CCN(C)C2,inactive
2,O=C(NC(Cc1ccccc1)C(=O)N1CCCC(C(F)(F)F)C1)c1ccccc1 (stereo not drawn),inactive
3,CCN1C(=O)[C@H]2[C@@H](c3ccc(C)cc3)N3C(=O)N(c4cccc(Br)c4)C(=O)[C@@]3(CC)[C@H]2C1=O,inactive
4,O=C1Nc2ccc(Br)cc2/C1=N/N=C/C1=C(N2CCOCC2)C(=C\c2ccccc2)/CC1,inactive
5,C[N+](C)(C)CCNC(=O)c1cc[n+](Cc2ccccc2)c(/C=N/O)c1,inactive
6,O=C(NCCN1CCOCC1)c1ccc(/C=C2\Sc3ccccc3N(Cc3ccc(F)cc3)C2=O)cc1,inactive
7,CC(C)CCn1c(CN(C)Cc2ccccc2)nc2c1c(=O)n(C)c(=O)n2C,inactive
8,CCOc1ccc(NC(=O)C(C)N2C(=O)c3ccccc3C2=O)cc1 (stereo not drawn),inactive
9,COc1ccc2[nH]cc(/C=C(/C#N)S(=O)(=O)c3ccccc3)c2c1,inactive
10,Cc1cccc(CC(=O)N2CCN=C2SCc2ccc([N+](=O)[O-])cc2)c1,inactive
11,COc1ccc(Cl)cc1NS(=O)(=O)c1cccc(C(=O)NCC2CCCO2)c1 (stereo not drawn),inactive
12,Cc1cc(C)cc(OCC(=O)O/N=C(\N)Cc2ccc([N+](=O)[O-])cc2)c1,-7.82 (active)
13,CCN1C(=O)/C(=C2/Sc3ccccc3N2CCCS(=O)(=O)O)SC1=S,inactive
14,CCCn1nnnc1NC(=O)COc1ccc(Cl)cc1C,inactive
15,O=C(NCCCO)c1cc2c([nH]c3ccccc32)c(-c2ccc(F)cc2)n1,inactive
16,CC1(c2ccc3ccccc3c2)NC(=O)N(CC(N)=O)C1=O (stereo not drawn),inactive
17,Cc1ccnc(SCCn2c(N(C)Cc3ccccc3)nc3c2c(=O)n(C)c(=O)n3C)n1,-7.93 (active)
18,CC(C)c1nnc(NC(=O)COC(=O)/C=C/c2ccc([N+](=O)[O-])cc2)s1,inactive
19,Cc1ccc(NC(=O)COc2coc(CN3CCc4ccccc4C3)cc2=O)cc1Cl,inactive
20,CCCCCC(O)(CCN1CCCCC1)c1ccccc1 (stereo not drawn),-9.9 (active)
21,COc1cc(/C=C/C(=O)N2c3ccccc3Sc3ccc(C(F)(F)F)cc32)cc(OC)c1OC,inactive

row,Structure (SMILES),B-score
1,Cc1ccc(NC(=O)COc2ccc(/C=C3/NC(=O)NC3=O)cc2)cc1,inactive
2,CCCOc1ccc(Cn2ccnc2)cc1[N+](=O)[O-],inactive
3,CC(C)N(Cc1ccccc1)C(=O)COC(=O)c1ccccc1SCC(=O)N1CCCC1,-8.67 (active)
4,CN(C)CCCN1C(=O)CSC1c1ccc([N+](=O)[O-])cc1 (stereo not drawn),inactive
5,Cc1ccc(SCC(=O)c2cc(C)c(OC(=S)N(C)C)c(C)c2)cc1,-8.33 (active)
6,Cc1cc2oc3ccc(NCCC4CCCN4C)cc3c(=O)c2cc1C (stereo not drawn),-9.61 (active)
7,COc1cccc(C(=O)OCc2cc(=O)oc3c(C)c(C)ccc23)c1OC,inactive
8,Cc1cc(C)n(Cc2cnc(N3CCOCC3)s2)n1,inactive
9,CCOC(=O)c1c(NC(=O)Cn2nc(C(F)(F)F)cc2C)sc2c1CCC2,inactive
10,CCOc1ccccc1NC(=O)Cn1ncc2ccc([N+](=O)[O-])cc21,inactive
11,CN1C(=O)/C(=C/c2ccc(C(=O)NC3CCCC3)cc2)Oc2ccccc21,inactive
12,CCCN(CCc1ccccc1)C1CCc2c(O)cccc2C1 (stereo not drawn),-10.2 (active)
13,O=C(CSc1ncccn1)N1CCCC1,inactive
14,COc1ccc(-c2csc3ncnc(N4CCN(S(=O)(=O)c5ccccc5C#N)CC4)c23)cc1,inactive
15,COc1ccc(-c2cc(C(=O)Nc3ccccc3O)c3ccccc3n2)cc1,inactive
16,Cc1ccc(OCCCCN2CCCCC2)c(Br)c1,-7.76 (active)
17,CCC(C(=O)OC)n1cnc2scc(-c3ccc(C)cc3)c2c1=O (stereo not drawn),inactive
18,N=c1c2c3c(sc2nc2n1CCCCC2)CCCC3,-8.12 (active)
19,CC(C)Cn1c(N2CCN(C(=O)/C=C/c3ccccc3)CC2)nc2ccccc21,inactive
20,COc1ccccc1NC(=O)COC(=O)c1ccccc1SCC(=O)N1CCCC1,inactive
